Results from different studies.
Compare with care: the assays were run in different laboratories.
JAK3: Tyrosine-protein kinase JAK3 (JAK3, Homo sapiens, UniProt P52333)
JAK3 JH1: Tyrosine-protein kinase JAK3, JH1 (JAK3, Homo sapiens, UniProt P52333)

Compound | target | test | conditions | quantity | result
CCCS(=O)(=O)Nc1ccc(F)c(C(=O)c2c[nH]c3ncc(-c4ccc(Cl)cc4)cc23)c1F | JAK3 | enzyme activity, inhibitor | 1 µM | inhibition | < 10%
Cc1ccc(Nc2nccc(N(C)c3ccc4c(C)n(C)nc4c3)n2)cc1S(N)(=O)=O | JAK3 | enzyme activity, inhibitor | 10 µM | inhibition | 77%
CSc1nc(C)c(-c2ccnc(Nc3ccc(N4CCOCC4)cc3)c2)[nH]1 | JAK3 | enzyme activity, inhibitor | 10 µM | inhibition | 65.5%
COc1cc(/C=C/C(=O)CC(=O)/C=C/c2ccc(O)c(OC)c2)ccc1O | JAK3 | enzyme activity, inhibitor | 1 µM | activity vs control | 104%
COc1ccc2c(c1)O[C@H](c1ccc(OC)c(OC)c1)C[C@@H]2NC(=O)C1(c2ccc3c(c2)OC(F)(F)O3)CC1 | JAK3 JH1 | cell-free assay, competition with immobilised ligand | 1 µM | remaining binding | 100%
CNC(=O)c1cc(Oc2ccc(NC(=O)Nc3ccc(Cl)c(C(F)(F)F)c3)cc2)ccn1 | JAK3 | cell-free assay | 0.5 µM | remaining signal | 99.4%
Cc1cc(NC(=O)c2cccc3cc(-c4cccc5[nH]nc(N)c45)ccc23)ccc1F | JAK3 | enzyme activity, inhibitor | 0.1 µM | activity vs control | 94%
CCN(CC)CCNC(=O)c1c(C)[nH]c(/C=C2\C(=O)Nc3ccc(F)cc32)c1C | JAK3 | enzyme activity, inhibitor | 0.3 µM | inhibition | 7%
O=C(NC[C@@H]1[C@H]2CN(C(=O)OCc3cc(C(F)(F)F)cc(C(F)(F)F)c3)C[C@@H]12)c1ccc2[nH]nnc2c1 | JAK3 JH1 | cell-free assay, competition with immobilised ligand | 1 µM | remaining binding | 69%
CCCOc1ccc(OC)c(F)c1C(=O)c1ccc(C(=O)N[C@@H]2CNC[C@H]2NC(=O)c2ccc3[nH]ncc3c2)cc1 | JAK3 | enzyme activity, inhibitor | 10 µM | remaining activity | 19%
COc1cc2ncnc(Nc3ccc(Oc4ccccc4)c(C)c3C)c2cc1OC | JAK3 | enzyme activity, inhibitor | 1 µM | inhibition | 5%
CN(C)CC#Cc1ccc(OCCCc2sc(N3CCc4cccc(C(=O)Nc5nc6ccccc6s5)c4C3)nc2C(=O)O)c(F)c1 | JAK3 JH1 | cell-free assay, competition with immobilised ligand | 1 µM | remaining binding | 58%
N#CCCc1ccc2c(c1)-c1[nH]c3ccc([N+](=O)[O-])cc3c1CC(=O)N2 | JAK3 | cell-free assay | 0.5 µM | remaining signal | 101%
CCOC(=O)c1cc2cc(-c3cc(C(=O)NCc4ccc(C(=O)O)cc4)nn3C)ccc2[nH]1 | JAK3 JH1 | cell-free assay, competition with immobilised ligand | 0.1 µM | remaining binding | 82%
C[C@@H]1CCN(c2nccc(-c3cnn4ncccc34)n2)C1 | JAK3 JH1 | cell-free assay | 1 µM | remaining signal | 80%
Cc1ccc(C(=O)NCc2ccsc2)cc1C#Cc1cn(C(C)C)c2ncnc(N)c12 | JAK3 | enzyme activity, inhibitor | 1 µM | activity vs control | 74%
CC(C)(O)[C@H]1CC[C@H](Nc2ccc3ncc(-c4cccc(C(F)(F)F)c4)n3n2)CC1 | JAK3 | enzyme activity, inhibitor | 1 µM | remaining activity | 84.8%
CNCc1ccccc1-c1csc([C@H](C)Nc2nc(C)nc3cc(OC)c(OC)cc23)c1 | JAK3 JH1 | cell-free assay, competition with immobilised ligand | 1 µM | remaining binding | 99%
O=C1Nc2ccc(Cl)cc2C1=Cc1cc(Cl)c(O)c(Cl)c1 | JAK3 | cell-free assay | 0.5 µM | remaining signal | 100%
O=C(Nc1cnn(-c2csc(C(=O)NC3COC3)c2)c1)Nc1c(F)cccc1Cl | JAK3 | enzyme activity, inhibitor | 5 µM | remaining activity | 98.7%
N[C@H]1CCN(c2nccc(-c3cnn4ncccc34)n2)C1 | JAK3 JH1 | cell-free assay | 1 µM | remaining signal | 86%
CN1CC(Oc2cnc(C#N)cc2-c2ccn3nc(NC(=O)C4CC4)cc3c2)C1 | JAK3 | enzyme activity, inhibitor | 1 µM | inhibition | 15%
COc1cccc(CNC(=O)c2nc3scc(COCc4ccc(C(=O)O)cc4)c3c(=O)[nH]2)c1 | JAK3 JH1 | cell-free assay, competition with immobilised ligand | 1 µM | remaining binding | 78.4%
CC/C(=N\NC(=O)NCc1cccc(O)c1)c1ccc(O)c(C)c1O | JAK3 | enzyme activity, inhibitor | 0.1 µM | inhibition | 3%
CCC(=N\O)/C(C)=C/c1ccc(F)cc1 | JAK3 JH1 | cell-free assay, competition with immobilised ligand | 1 µM | remaining binding | 80%
CC(C)(C)c1nc(-c2cccc(NS(=O)(=O)c3c(F)cccc3F)c2F)c(-c2ccnc(N)n2)s1 | JAK3 | enzyme activity, inhibitor, radiometric | 1 µM | remaining activity | 115%
O=C(CSc1nc2nccnc2c(=O)n1CCc1ccccc1)Nc1nccs1 | JAK3 | enzyme activity, inhibitor | 10 µM | inhibition | -2%
Cn1nc(C(=O)NCc2ccc(C(=O)O)cc2)cc1-c1ccc2[nH]ccc2c1 | JAK3 JH1 | cell-free assay, competition with immobilised ligand | 0.1 µM | remaining binding | 65%
Cc1ccc(C(=O)Nc2ccc(CN3CCN(C)CC3)c(C(F)(F)F)c2)cc1C#Cc1cnc2cccnn12 | JAK3 | enzyme activity, inhibitor | 23.5 nM | remaining activity | 14%
